Results gathered from unrelated publications.
Lines come from different studies, so protocols differ. Values after ≈ are worked out from the molar mass of the structure shown.
Organism: Streptococcus pneumoniae

SMILES	test	system	conditions	measurement	value
O=c1[nH]cc(F)c(=O)[nH]1	microbial killing, broth dilution		48 h	MBC	0.25 µg/mL (≈ 1.92 µM)
O=C(O)CN1C(=O)/C(=C/c2ccc(-c3ccc(N(c4ccccc4)c4ccccc4)cc3)cc2)SC1=S	microbial killing, broth dilution	ATCC49619		MBC	500 µg/mL (≈ 957 µM)
COc1cc(Cc2cnc(N)nc2N)cc(OC)c1OC	microbial killing, broth dilution		48 h	MBC	0.25 µg/mL (≈ 0.861 µM)
O=C(O)CN1C(=O)/C(=C/c2c3ccccc3c(-c3ccc(N(c4ccccc4)c4ccccc4)cc3)c3ccccc23)NC1=S	microbial killing, broth dilution	ATCC49619		MBC	> 1000 µg/mL
CN(C)[C@@H]1C(O)=C(C(N)=O)C(=O)[C@@]2(O)C(O)=C3C(=O)c4c(cc5ccc(-c6cccnc6)cc5c4O)C[C@H]3C[C@@H]12	microbial growth, broth dilution	ATCC49619		MIC	32 µg/mL (≈ 59.1 µM)
CC[C@H]1OC(=O)[C@H](C)[C@@H](O[C@H]2C[C@@](C)(OC)[C@@H](O)[C@H](C)O2)[C@H](C)[C@@H](O[C@@H]2O[C@H](C)C[C@H](N(C)C)[C@H]2O)[C@](C)(OC)C[C@@H](C)C(=O)[C@H](C)[C@@H](O)[C@]1(C)O	microbial growth			MIC90	256 µg/mL (≈ 342 µM)
CN(C)c1ccc(-c2ccc3cc4c(c(O)c3c2)C(=O)C2=C(O)[C@]3(O)C(=O)C(C(N)=O)=C(O)[C@@H](N(C)C)[C@@H]3C[C@@H]2C4)cc1	microbial growth, broth dilution	ATCC49619		MIC	32 µg/mL (≈ 54.8 µM)
CN(C)c1cc(CNCC(C)(C)C)c(O)c2c1C[C@H]1C[C@H]3[C@H](N(C)C)C(O)=C(C(N)=O)C(=O)[C@@]3(O)C(O)=C1C2=O	microbial growth	157E		MIC	< 0.06 µg/mL
